The source of these data is ChEMBL document CHEMBL2010793, “Synthesis of novel 7-oxo and 7-hydroxy trifluoroallocolchicinoids with cytotoxic effect” (Bioorg Med Chem, 2012).

In experiment [1] the test system is KB. The experiment can be described thus: Cytotoxicity against human KB cells assessed as inhibition of cell proliferation at 10^-5 M after 72 hrs by MTS assay. As to conditions: read-out: GI. Type of experiment: functional. The method, boiled down:
(§1)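 KB cells seeded at 650 cells/well in 200 µl medium, dosed 24 h later with compounds from DMSO (1% DMSO final; controls DMSO only). After 72 h, MTS added for 3 h at 37 °C, A490 read; inhibition from treated/control OD ratio. Single-concentration tests in triplicate with docetaxel 2.5 10^-10 M reference; IC50 runs in separate duplicate.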
(Tetrazolium dyes change colour on reduction, which living cells bring about.)

Experiment [2] relates to KB. Briefly: Cytotoxicity against human KB cells assessed as inhibition of cell proliferation at 10^-6 M after 72 hrs by MTS assay. Type of experiment: functional. As to conditions: read-out: GI. The gist of the method:
as §1

In experiment [3] the test system is KB. Briefly: Cytotoxicity against human KB cells assessed as inhibition of cell proliferation after 72 hrs by MTS assay. Type of experiment: functional, cell-based. The method, boiled down: as §1
The species named for experiment [4] is Ovis aries. Briefly: Inhibition of sheep brain tubulin polymerization at 6.7 x 10^-5 M after 15 mins by turbidimetry analysis. The method, boiled down:
(§2)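 Microtubule protein from sheep brain, purified by two assembly/disassembly cycles (37 °C/0 °C) in 100 mM MES pH 6.6, 1 mM EGTA, 0.5 mM MgCl2. Compound with microtubule solution held 10 min at 37 °C then 5 min at 0 °C; polymerization followed by turbidity at 350 nm. Screened at 6.7 10^-5 M in triplicate, deoxypodophyllotoxin reference.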

Experiment [5] is described as follows: Inhibition of sheep brain tubulin polymerization after 15 mins by turbidimetry analysis. Details: species or system Ovis aries. The method, boiled down: as §2
Experiment [6] has as its system KB. The experiment can be described thus: Cytotoxicity against human KB cells. In kind it is functional, cell-based. The method, boiled down:
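KB cells seeded at 650 cells/well and dosed 24 h later with compounds in DMSO (1% final). Screened at 10^-5 and 10^-6 M in triplicate, with docetaxel 2.5 10^-10 M as reference. After 72 h, MTS was added for 3 h at 37 °C and A490 was read. Inhibition was derived from treated/control OD. IC50 was run in separate duplicate when inhibition exceeded 80% at 10^-5 M.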

The nature of experiment [7]: Inhibition of tubulin polymerization. The gist of the method:
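Sheep brain microtubule protein was purified by two assembly/disassembly cycles (37 °C/0 °C) in 100 mM MES pH 6.6, 1 mM EGTA, 0.5 mM MgCl2. Samples were incubated 10 min at 37 °C, then 5 min at 0 °C, and polymerization was read by turbidimetry at 350 nm. Compounds were tested at 6.7 10^-5 M in triplicate, with deoxypodophyllotoxin as reference.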

For `COc1ccc2c(c1)C(NC(=O)C(F)(F)F)CC(=O)c1cc(OC)c(OC)c(OC)c1-2` (racemic), the inhibition of growth at 10 µM in experiment [1] turned out to be 96%. The inhibition of growth at 1 µM in experiment [2] came to 98%. For the same compound, the IC50 in experiment [3] worked out at 45 nM; in experiment [5], 12 µM. This compound also displayed an inhibition in experiment [4] of 89%.
In the case of `COc1cc2c(cc1OC)-c1ccccc1C(NC(=O)C(F)(F)F)CC2=O` (stereo unspecified), the inhibition of growth at 10 µM in experiment [1] is 92%. In experiment [2], the inhibition of growth at 1 µM stood at 0%. For the same compound, the inhibition in experiment [4] was 12%.
Regarding `COc1ccc2c(c1)[C@@H](NC(C)=O)CCc1cc(OC)c(OC)c(OC)c1-2`, the IC50 in experiment [6] amounted to 19 nM; in experiment [7], 700 nM.
`COc1cc2c(c(OC)c1OC)-c1ccc(O)cc1C(NC(=O)C(F)(F)F)CC2=O` (stereo unspecified): in experiment [1], the inhibition of growth at 10 µM turned out to be 96%. Besides, the inhibition of growth at 1 µM in experiment [2] was 37%. Also, the IC50 in experiment [3] came out at 330 nM; in experiment [5], 37 µM. In experiment [4], this compound displayed an inhibition of 62%.
Take `COc1cc2c(c(OC)c1OC)-c1ccccc1C(NC(=O)C(F)(F)F)CC2=O` (stereo unspecified): the inhibition of growth at 10 µM in experiment [1] amounted to 91%. In experiment [2], the inhibition of growth at 1 µM was 18%. The IC50 stood at 2950 nM in experiment [3] and 80 µM in experiment [5]. In experiment [4], the inhibition was 48%.
For `COc1ccc2c(c1)C(NC(=O)C(F)(F)F)CC(=O)c1cc(OC)c(OC)cc1-2` (stereo unspecified), the inhibition of growth at 10 µM in experiment [1] is 38%. The inhibition of growth at 1 µM in experiment [2] was found to be 0%. Further, in experiment [4], the inhibition was 63%. Moreover, the IC50 in experiment [5] amounted to 60 µM.
In the case of `COc1cc2c(cc1OC)C(O)CC(NC(=O)C(F)(F)F)c1cc(O)ccc1-2` (mixture of isomers), the inhibition of growth at 10 µM in experiment [1] came to 2%. The inhibition of growth at 1 µM in experiment [2] was 0%. The compound also yielded an inhibition in experiment [4] of 13%.
For `COc1ccc(-c2ccc(OC)c3c2C(NC(=O)C(F)(F)F)CC3=O)c(OC)c1OC` (stereo unspecified), the inhibition of growth at 10 µM in experiment [1] was 97%. The inhibition of growth at 1 µM in experiment [2] is 0%. For the same compound, in experiment [3], the IC50 is 1250 nM. Moreover, in experiment [4], the inhibition stood at 33%.
As to `COc1cc2c(cc1OC)[C@H](O)C[C@@H](NC(=O)C(F)(F)F)c1ccccc1-2` (racemic), the inhibition of growth at 10 µM in experiment [1] turned out to be 9%. The inhibition of growth at 1 µM in experiment [2] amounted to 0%. Further, the inhibition in experiment [4] was 23%.
For `COc1cc([C@@H]2c3cc4c(cc3C[C@H]3COC(=O)[C@@H]32)OCO4)cc(OC)c1OC` [DESOXYPODOPHYLLOTOXIN], in experiment [1], the inhibition of growth at 10 µM was 100%. The inhibition of growth at 1 µM in experiment [2] was 100%. Besides, the IC50 in experiment [3] is 3 nM; in experiment [5] it was 3.2 µM. The same compound returned an inhibition in experiment [4] of 100%.
Consider `COc1cc2c(c(OC)c1OC)-c1ccccc1C(NC(=O)C(F)(F)F)CC2O` (mixture of isomers), for which, in experiment [1], the inhibition of growth at 10 µM was 8%. Besides, the inhibition of growth at 1 µM in experiment [2] stood at 0%. The inhibition in experiment [4] was 89%. Moreover, the IC50 in experiment [5] turned out to be 13 µM.
Take `COc1ccc2c(c1)C(NC(=O)C(F)(F)F)CC(O)c1cc(OC)c(OC)cc1-2` (mixture of isomers): in experiment [1], the inhibition of growth at 10 µM was found to be 9%. Besides, in experiment [2], the inhibition of growth at 1 µM was determined as 0%. The inhibition in experiment [4] came to 2%.
Regarding `COc1ccc2c(c1)C(NC(=O)C(F)(F)F)CC(O)c1cc(OC)c(OC)c(OC)c1-2` (stereo unspecified), the inhibition of growth at 10 µM in experiment [1] was 94%. The inhibition of growth at 1 µM in experiment [2] stood at 0%. In addition, the IC50 in experiment [3] came to 1600 nM. The inhibition in experiment [4] stood at 18%.
In the case of `COc1cc2c(cc1OC)-c1ccc(O)cc1C(NC(=O)C(F)(F)F)CC2=O` (stereo unspecified), the inhibition of growth at 10 µM in experiment [1] came to 40%. In experiment [2], the inhibition of growth at 1 µM is 0%. This compound also gave an inhibition in experiment [4] of 24%.
Taken in the same sequence, the figures for `COc1cc2c(c(OC)c1OC)-c1ccc(O)cc1C(NC(=O)C(F)(F)F)CC2O` (mixture of isomers) were 60%, 0% and 29%.

The term IC50 denotes the concentration needed to halve the response being measured. One may read the inhibition as the drop in the measured response relative to a control, in per cent. The low end stands for a weak effect, the high end for a strong effect.
